TbMetRS inhib: T. brucei MetRS inhibitors, primary screen, biochemical, luminescence | purified T. brucei MetRS, ATP depletion, Kinase-Glo luminescence | inhibition, % at 11.9 µM | 360,000 tested, 0.4% active;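 active = inhibition above a per-plate cutoff of the control wells' mean inhibition plus 3 SD, cut at about 5.5% in these data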;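 note: 0% = DMSO wells median and 100% = median of wells with control inhibitor compound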
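Dosing: 11.9 µM single point; system: parasite MetRS enzyme; technique: luminescence of leftover ATP; times: 15 min enzyme-compound preincubation, 2 h reaction, 10 min detection, 25 °C; replicates: each compound tested once; read-out basis: percent inhibition relative to median high and low control wells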
EBV gp42 block: Epstein-Barr virus gp42 inhibitors, primary screen, biochemical, uHTS, fluorescence polarization | Glycoprotein 42 (Epstein-Barr virus (strain AG876)), Q1HVG2 | Fluorescence polarization binding assay, mP read-out | inhibition, % (tested at 21.74 µM) | 220,000 tested, 0.42% active; in the data active = inhibition above about 50%
Target sequence (Q1HVG2 whole entry, looked up): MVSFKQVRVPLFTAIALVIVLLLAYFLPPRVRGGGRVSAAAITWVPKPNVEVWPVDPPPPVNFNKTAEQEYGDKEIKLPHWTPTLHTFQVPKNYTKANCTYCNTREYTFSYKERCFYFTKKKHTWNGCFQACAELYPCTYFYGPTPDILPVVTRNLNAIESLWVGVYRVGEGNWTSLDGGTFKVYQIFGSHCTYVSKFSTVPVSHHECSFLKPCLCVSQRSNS
MPTP inh: mitochondrial permeability transition pore inhibitors, primary screen, biochemical, isolated mouse mitochondria, absorbance; Ca2+ swelling absorbance, 30 min; inhibition, % at 10 µM; 360,000 tested, 1.4% active; AID 602449, 2012;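 active = inhibition of 50% or more, scaled per plate between neutral and stimulator controls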;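 note: 0% = DMSO wells given calcium and 100% = 1 mM EGTA wells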
CHOP inh: inhibitors of CHOP promoter induction, primary screen, cell-based, unfolded protein response, luciferase reporter. inhibition, % at 10 µM. CHO-K1 CHOP-promoter luciferase, tunicamycin-induced, 15-18 h. 220,000 tested, 3.8% active;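 active = compounds that reduced the stress-induced luciferase reporter signal by more than about 70% of percent inhibition, limit read from the data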;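 note: 0% = tunicamycin plus vehicle and 100% = wells without tunicamycin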
NR3A LBD binder: binders of NR3A ligand-binding domain, primary screen, biophysical, differential scanning fluorimetry, uHTS. 340,000 tested, 2.5% active. NR3A LBD differential scanning fluorimetry, Tm shift; 0% = protein alone, 100% = glycine-bound protein. AID 1259313, 2017. Glutamate receptor ionotropic, NMDA 3A (GRIN3A) ligand-binding domain. Tm shift relative to glycine control, % at 25 µM;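 active = melting temperature shift of at least 10% of the positive control shift, at one fixed dose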
WT yeast gro inh: growth inhibition of WT strain, primary screen, mitochondrial fusion inhibitor project, WT and mutant strains, chemical genetic | inhibition, % at 10 µM | mitochondrial fusion phenotypic screen | AID 1362, 2008 | 190,000 tested, 2.1% active; in the data active = inhibition above about 58%; tested in S. cerevisiae
* marks the source's active call; other numbers are inactive results; · = no result given. Sampled rows, rich in hits. Any-hit rate of the full collection: about 6.4%.

SMILES	TbMetRS inhib	EBV gp42 block	MPTP inh	CHOP inh	NR3A LBD binder	WT yeast gro inh
CCN(CC)CCCC(C)Nc1c2ccc(Cl)cc2nc2ccc(OC)cc12 (configuration not stated)	·	117.6*	·	-23.1	·	7.9
O=c1oc2cc(O)ccc2cc1S(=O)(=O)c1ccccc1	-0.5	·	0.0	·	-1.4	·
O=[N+]([O-])c1ccc(N=Nc2c(O)[nH]c3ccc(F)cc23)cc1	-0.8	·	1.6	·	18.9*	·
O=C(N/N=C/C(Cl)=C\c1ccccc1)c1cnccn1	-1.3	-2.3	-0.9	11.1	-6.6	-5.9
Cc1c(-n2cc(C(=O)O)c(=O)c3cc(F)c(N4CCCC(O)C4)c(F)c32)c(=O)n(-c2ccccc2)n1C (configuration not stated)	-0.3	-3.0	0.7	16.6	-4.9	-5.6
O=C(CN1CCN(c2ccc(F)cc2)CC1)N1N=CCC1c1ccccc1 (configuration not stated)	-0.7	-16.8	0.8	-3.1	-0.6	19.9
CC(=O)n1c(C=Nc2ccc(Cl)cc2)c(O)c2ccccc21	-0.4	124.7*	4.0	-22.0	2.2	·
C(=N\N(Cc1ccccc1)c1ccccc1)/c1cccnc1	-0.3	5.2	-2.4	52.5	-17.1	74.2*
CC(=O)Oc1ccc(-c2csc(Nc3ccccn3)n2)cc1	-0.3	·	-0.8	·	·	·
CCCN(C(=O)c1ccc(-n2cncn2)c([N+](=O)[O-])c1)C1CCS(=O)(=O)C1 (configuration not stated)	0.7	·	-0.1	·	0.2	·
CCOC(=O)c1cc2c(ccn2C)n1CC(=O)N(Cc1ccccc1)c1ccc(F)cc1	-1.3	-0.3	-1.1	70.4*	-3.7	14.7
O=C(C1CCC(CNc2c(N3CCCCC3)c(=O)c2=O)CC1)N1CCCCC1 (configuration not stated)	-0.5	-6.5	1.4	3.7	0.2	9.5
Cc1cc(N/N=C2/CCCc3ccccc32)nc2ccccc12	-0.2	4.1	4.3	22.4	-9.6	68.1
CC(C)c1ccc(S(=O)(=O)c2cc3cc(Br)ccc3oc2=O)cc1	-0.2	-5.2	38.9	88.6*	2.3	2.1
CCCCC(=O)OCC(=O)N1N=C(c2c[nH]c3ccccc23)C(O)C1c1ccc(OC)cc1 (configuration not stated)	0.5	·	4.3	·	30.2*	·
CC(C)(C)c1csc(NC(=O)c2cccs2)n1	0.4	-13.4	7.8	71.2*	-0.6	6.5
COc1ccc(NC(C)=O)cc1NC(=O)CN1CCN(S(=O)(=O)c2ccc(C(C)C)cc2)CC1	-1.5	-3.8	1.0	73.1*	-5.3	-5.7
O=C(CSCc1ccc(Cl)cc1)N/N=C/c1c(Cl)cccc1Cl	0.6	7.1	3.0	91.7*	-9.1	0.2
COc1ccc(CN(CCC#N)CCC2(c3ccccc3)CC(C)N(C)CC2C)cc1OC (configuration not stated)	-0.8	-6.5	0.2	2.1	0.5	·
COc1cccc(/C=C2/SC(=S)N(CCCC(=O)Nc3ccc(O)cc3)C2=O)c1	-0.1	·	1.0	·	1.1	·
COc1cccc(Nc2nc(-c3sc(NC(=O)CC(C)C)nc3C)cs2)c1	0.6	-13.8	-0.4	58.0	-3.3	0.8
Cc1ccc(C2CC(c3cccs3)=NN2S(=O)(=O)c2ccc(C)cc2)cc1 (configuration not stated)	0.6	-91.5	1.4	28.8	-2.9	61.3*
O=C(CN1CCN(c2ccccc2)CC1)Nc1cccc(C(F)(F)F)c1	-0.6	-7.3	-0.1	78.9*	0.4	2.3
COc1cc2oc(=O)cc(CN(Cc3ccccc3)Cc3ccccc3)c2cc1Cl	-1.3	·	1.2	·	·	·
O=C(O)c1cccc(N/N=C/c2sc(N3CCOCC3)nc2-c2ccccc2)c1	-1.1	-9.2	-1.1	-165.3	14.3*	11.1
SMILES	TbMetRS inhib	EBV gp42 block	MPTP inh	CHOP inh	NR3A LBD binder	WT yeast gro inh
C/C(=N\N=C(/N)SC1CC(=O)N(c2cccc(Cl)c2)C1=O)c1cccs1 (configuration not stated)	-0.5	-14.2	1.8	-6.1	·	94.2*
CCC1(C)CC(C(CC(=O)O)c2ccc(C)cc2)CCO1 (configuration not stated)	0.5	-17.1	0.0	-3.2	11.0*	-2.3
O=C(NC1CCCC1)C(c1ccccc1)N(Cc1ccc2c(c1)OCO2)C(=O)Cc1cccs1 (configuration not stated)	-0.2	-11.6	6.0	-4.3	-0.4	5.6
O=C(/N=C1/c2ccccc2CN1c1ccccc1)Nc1ccccc1	0.7	-5.6	-1.8	10.7	0.2	-21.4
N#Cc1c(/N=C/c2ccco2)sc2c1CCC2	0.4	0.6	1.4	32.5	-0.9	5.9
Cc1ccc(N(C)S(=O)(=O)c2ccc(-c3cnc(C4CC4)o3)cc2)cc1	-0.5	·	-1.1	·	1.7	·
Cc1ccc(C)c(NC(=O)c2cc(-c3cc(C)c(C)cc3O)n[nH]2)c1	-1.5	·	0.2	·	28.4*	·
CC(C)NC(=O)c1cc(-n2cnnc2)ccc1Cl	-1.0	-11.4	-1.6	-5.4	11.2*	-5.6
Cc1[nH]c2ccccc2c1C(=O)C(=O)N(C)C1CCCCC1	0.0	·	1.2	·	0.3	·
COc1ccc(NC(=O)COC(=O)c2ccccc2SCC(=O)N2CCCC2)cc1	-0.3	·	-1.0	·	19.5*	·
O=C(CN(C(=O)c1csnn1)c1cccc(C(F)(F)F)c1)NCCc1ccccc1	0.9	·	1.2	·	-0.9	·
CCOC(=O)C(=CNc1ccc(Cl)cn1)C(=O)OCC	0.2	-12.2	4.8	12.5	2.3	·
CCOc1c(Cl)cc(CNCC(O)c2ccccc2)cc1OC (configuration not stated)	-0.5	-19.2	-1.3	7.8	-0.8	5.7
O=C(Oc1ccccc1-c1csnn1)c1cccs1	0.3	-14.7	0.4	18.9	-2.1	-2.5
O=C(NCc1ccc2c(c1)OCO2)c1cccc(C(=O)NCc2ccc3c(c2)OCO3)c1	0.0	-4.4	-2.8	-2.3	-0.4	-0.5
CCCC(=O)Nc1ccccc1-c1nnn(CC(=O)Nc2ccc(OCC)cc2)n1	0.3	-26.4	10.4	80.0*	-5.8	-14.7
O=C(CN1c2ccccc2Sc2ccccc21)N/N=C/c1ccc([N+](=O)[O-])cc1	-1.1	-17.8	5.6	47.0	32.5*	·
O=c1c(C(c2c(O)nc3n(c2=O)CCS3)c2cccc3ccccc23)c(O)nc2n1CCS2	-0.1	-6.4	-2.0	34.2	-0.2	-6.6

Source: PubChem BioAssay (several laboratories)
